Our source for the ED50 and Potentiation values is ChEMBL document CHEMBL1121839, “Synthesis of spiro[isobenzofuran-1(3H),4'-piperidines] as potential central nervous system agents. 6. Synthesis, 13C NMR, and biological evaluation of cis- and trans-4-amino-3'-arylspiro[cyclohexane-1,1'(3'H)-isobenzofuran] derivatives” (1981).

By ED50 is commonly meant the dose that gives a 50% effect, or the effect in half of the subjects.

Holding throughout (type): functional
One assay has as its system Mus musculus. The assay can be described thus: Inhibition of tetrabenazine-induced ptosis in mice following i.p. administration. The conditions noted are these: ip. A digest of the protocol:
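Male CD-1 mice, groups of five, received compound i.p.; tetrabenazine methanesulfonate 40 mg/kg i.p. followed 30 min later. After another 30 min, mice were housed singly and ptosis was scored (eyes closed 2, half open 1, open 0). ED50 and 95% confidence intervals came from linear regression of ptosis scores.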

The subject of assay [1] is Rattus norvegicus. The assay can be described thus: Percent potentiation of L-5-hydroxytryptophan-induced seizures (head-twitching) at 10 mg/kg i.p. in rats. The following applies: route intraperitoneal. A digest of the protocol:
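Male Wistar rats, groups of six, got pargyline HCl 75 mg/kg s.c. 4 h before testing and test drug i.p. (10 mL/kg) 30 min before. L-5-hydroxytryptophan 1 mg/kg i.p. in distilled water was then given. Rats were observed 5 min later for head motion and coarse tremors; continuous forelimb clonus counted as potentiation, normalized as percent versus vehicle control.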

In assay [2] the test system is Rattus norvegicus. The assay can be described thus: Effective concentration required for potentiation of L-5-hydroxytryptophan-induced seizures (head-twitching) in rats (administered intraperitoneally). The conditions noted are these: ip. The method in brief: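 Male Wistar rats, groups of six, pretreated with pargyline HCl 75 mg/kg sc 4 h before testing. Test drug given ip (10 mL/kg) 30 min before testing, then L-5-hydroxytryptophan 1 mg/kg ip in distilled water. Head motion and coarse tremors were scored 5 min later, with continuous forelimb clonus counted as potentiation. Results are expressed as normalized percent potentiation versus vehicle control.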

With `Cc1ccccc1C1O[C@]2(CC[C@@H](N(C)C)CC2)c2ccccc21` (stereo not given in full), the ED50 in the assay on Mus musculus is above 20 mg/kg. The Potentiation in the assay with Rattus norvegicus [1] is recorded as 0%. Taken in the same sequence, the figures for `CN(C)[C@H]1CC[C@]2(CC1)OC(c1ccc(F)cc1)c1ccccc12` (stereo not given in full) were 8.4 mg/kg and 50%. On the same counts, the results for `CN[C@H]1CC[C@]2(CC1)OC(c1ccccc1C)c1ccccc12` (stereo not given in full) are above 20 mg/kg and 50%. Turning to `CN[C@H]1CC[C@@]2(CC1)OC(c1ccccc1)c1ccccc12` (stereo not given in full), the ED50 with Mus musculus was above 20 mg/kg. Besides, the Potentiation with Rattus norvegicus [1] worked out at 50%. The compound `CN(C)[C@H]1CC[C@]2(CC1)OCc1ccccc12` registered a 50% effective dose (ED50) in the assay on Mus musculus above 20 mg/kg. Also, the Potentiation with Rattus norvegicus [1] amounted to 0%. Taken in the same sequence, the figures for `Cc1ccc(C2O[C@]3(CC[C@@H](N(C)C)CC3)c3ccccc32)cc1` (stereo not given in full) were above 20 mg/kg and 33%. Taken in the same sequence, the figures for `CCCC1(c2ccccc2)O[C@]2(CC[C@@H](N(C)C)CC2)c2ccccc21` (stereo not given in full) were above 20 mg/kg and 0%. As to `CN(C)[C@H]1CC[C@]2(CC1)OC(c1ccc(Cl)cc1)c1ccccc12` (stereo not given in full), the ED50 in the assay with Mus musculus is above 20 mg/kg. The Potentiation in the assay on Rattus norvegicus [1] is listed as 0%.

Consider `CC1O[C@]2(CC[C@@H](N(C)C)CC2)c2ccccc21` (stereo not given in full), for which it took a dose of 20 mg/kg to reach the 50% effect level with Mus musculus (ED50). In addition, the Potentiation in the assay with Rattus norvegicus [1] worked out at 0%. Taken in the same sequence, the figures for `CN[C@H]1CC[C@]2(CC1)OC(c1ccccc1)c1ccccc12` (stereo not given in full) were 2 mg/kg and 0%. Taken in the same sequence, the figures for `CN[C@H]1CC[C@]2(CC1)OC(c1ccc(F)cc1)c1ccccc12` (stereo not given in full) were 20 mg/kg and 0%. On the same counts, the results for `CN(C)[C@H]1CC[C@@]2(CC1)OC(c1ccccc1)c1ccccc12` (stereo not given in full) are above 20 mg/kg and 0%.

`CN[C@H]1CC[C@]2(CC1)OC(c1ccc(Cl)cc1)c1ccccc12` (stereo not given in full): the ED50 in the assay with Mus musculus was above 20 mg/kg. Moreover, the Potentiation with Rattus norvegicus [1] was 0%.

`CN(C)CCC=C1c2ccccc2CCc2ccccc21` [AMITRIPTYLINE]: the 50% effective dose (ED50) with Mus musculus is 1.5 mg/kg; with Rattus norvegicus [2] it was 7.1 mg/kg. As to `CCC1(c2ccccc2)O[C@]2(CC[C@@H](N(C)C)CC2)c2ccccc21` (stereo not given in full), the ED50 with Mus musculus was above 20 mg/kg. Moreover, the Potentiation with Rattus norvegicus [1] stood at 0%. For the compound `CNCCCN1c2ccccc2CCc2ccccc21` [DESIPRAMINE], the 50% effect level in the assay on Mus musculus (ED50) was put at a dose of 0.3 mg/kg. Take `CN(C)[C@H]1CC[C@]2(CC1)OC(c1ccccc1)c1ccccc12` (stereo not given in full): the ED50 in the assay with Mus musculus came out at 3.7 mg/kg. For the same compound, the Potentiation in the assay on Rattus norvegicus [1] is recorded as 50%. On the same counts, the results for `CN(C)[C@H]1CC[C@]2(CC1)OC(C)(c1ccccc1)c1ccccc12` (stereo not given in full) are above 20 mg/kg and 0%.
